The target in experiment [1] is T1, Coagulation factor X (Homo sapiens, UniProt P00742). The experiment is described as follows: In vitro inhibition was measured against Human Coagulation factor X; […]. The procedure, abridged:
(§1)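 Factor Xa was used at 30 pM final, with Pefachrome Xa substrate, in phosphate buffer pH 7.4 with 100 mM NaCl and 0.1% BSA, at 25 °C. The enzyme-initiated reaction was followed as the 405 nm increase for 30 min. Inhibitor was diluted from a cremophor/ethanol solution. Ki came from weighted Dixon-plot regression; triplicate determinations.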

In a further experiment the target is Prothrombin (Homo sapiens, UniProt P00734). The experiment is described as follows: In vitro inhibition was measured against Human Thrombin.
The target of experiment [2] is T2, Serine protease 1 (Bos taurus, UniProt P00760).
T2 sequence (P00760 whole entry): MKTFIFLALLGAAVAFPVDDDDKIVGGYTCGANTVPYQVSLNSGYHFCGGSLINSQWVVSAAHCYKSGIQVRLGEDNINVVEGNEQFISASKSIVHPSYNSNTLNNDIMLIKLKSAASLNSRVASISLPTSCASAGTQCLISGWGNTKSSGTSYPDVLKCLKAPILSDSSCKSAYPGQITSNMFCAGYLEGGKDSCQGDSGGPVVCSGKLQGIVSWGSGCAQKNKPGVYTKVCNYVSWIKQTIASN
The experiment is described as follows: In vitro inhibition was measured against […] bovine pancreatic trypsin. The procedure, abridged:
(§2)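 Trypsin at 260 pM final was run with Pefachrome TRY substrate in 100 mM sodium phosphate pH 7.4, 100 mM NaCl and 0.1% BSA, at 25 °C. Inhibitor was pre-mixed with substrate and the reaction started with enzyme. Absorbance at 405 nm (p-nitroaniline) was read over 30 min. Ki was fitted to the Dixon equation by weighted linear regression; triplicate, mean ± SD.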

For experiment [3], the target named is T1, Coagulation factor X. The experiment is described as follows: In vitro inhibition was measured against Human Coagulation factor X. The procedure, abridged:
as §1

For experiment [4], the target named is T2, Serine protease 1. The experiment is described as follows: In vitro inhibition was measured against Bovine pancreatic trypsin. In short, it runs like this:
as §2

Molecules are shown by their SMILES.

T1 sequence (P00742 41-179 limits assumed): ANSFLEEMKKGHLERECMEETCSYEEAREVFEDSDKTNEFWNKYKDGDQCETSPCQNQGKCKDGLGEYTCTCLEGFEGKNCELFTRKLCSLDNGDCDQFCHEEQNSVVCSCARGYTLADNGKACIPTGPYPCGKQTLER
T1 sequence (P00742 235-488 limits assumed): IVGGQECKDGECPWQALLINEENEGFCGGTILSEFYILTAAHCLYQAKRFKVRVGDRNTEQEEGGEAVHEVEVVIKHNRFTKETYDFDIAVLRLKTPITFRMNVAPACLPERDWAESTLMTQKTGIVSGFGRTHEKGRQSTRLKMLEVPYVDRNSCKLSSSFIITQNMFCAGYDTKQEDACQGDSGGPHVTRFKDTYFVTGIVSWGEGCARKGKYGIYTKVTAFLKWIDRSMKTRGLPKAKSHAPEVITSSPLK

For `NC(N)=NCCCCNC(=O)[C@@H]1CS[C@H]2CC[C@H](N)C(=O)N21.O=C(O)C(F)(F)F`, the Ki entry on Coagulation factor X [1] is “Not Active”; on Prothrombin, 19.5 µM; on Serine protease 1 [2] it was 3.58 µM.
Regarding `N=C(N)NCCCNC(=O)[C@@H]1CS[C@H]2CC[C@@H](NS(=O)(=O)Cc3ccccc3)C(=O)N21`, the Ki came out at 26 µM at Coagulation factor X [3] and 5.1 µM on Serine protease 1 [2].
Consider `N=C(N)NCCCNC(=O)[C@@H]1CS[C@H]2CC[C@H](NS(=O)(=O)c3cccc4ccccc34)C(=O)N21`, for which the Ki stood at 17.8 µM at Coagulation factor X [3] and 19.6 µM on Serine protease 1 [4].
For the compound `N=C(N)NCCCNC(=O)[C@@H]1CS[C@H]2CC[C@@H](NS(=O)(=O)c3cccc4ccccc34)C(=O)N21`, the Ki at Coagulation factor X [3] stood at 6.78 µM; at Prothrombin, 0.751 µM; at Serine protease 1 [2], 3.4 µM.
On to `NC(N)=NCCCCNC(=O)[C@@H]1CS[C@H]2CC[C@@H](N)C(=O)N21.O=C(O)C(F)(F)F`, for which the Ki entry at Coagulation factor X [1] was “Not Active”; at Prothrombin it was 62.4 µM; at Serine protease 1 [2], 5.36 µM.
Take `NC(N)=NCCCNC(=O)[C@@H]1CS[C@H]2CC[C@H](N)C(=O)N21`: the Ki at Coagulation factor X [3] is more than 33.7 µM; on Prothrombin it was 5.1 µM; on Serine protease 1 [2] it was 13.3 µM.
For the compound `NC(N)=NCCCNC(=O)[C@@H]1CS[C@H]2CC[C@@H](N)C(=O)N21.O=C(O)C(F)(F)F`, the Ki result on Coagulation factor X [1] is “Not Active”; at Prothrombin, 10.3 µM; on Serine protease 1 [2] it was 25.1 µM.
Consider `N=C(N)NCCCNC(=O)[C@@H]1CS[C@H]2CC[C@H](NS(=O)(=O)Cc3ccccc3)C(=O)N21`, for which the values for the Ki at Coagulation factor X [3], on Prothrombin and at Serine protease 1 [2] were more than 33.7 µM, 0.111 µM and 7.9 µM, respectively.

Usually Ki stands for a dissociation constant, usually derived from enzyme kinetics or from competition with a known ligand.
